# Source: PubChem BioAssay
# NF-kB expr up: activators of NF-kB expression in neurons, primary screen, cell-based, HTS. human neuronal cells, NF-kB reporter expression; hits give high values. fold change at 12.5 µM. hit rate 1.6% among 190,000. AID 1239, 2008; in the data active = fold change above about 3.3
# FLuc inh counter: firefly luciferase enzyme inhibitors, primary screen, artefact control for luciferase-based inhibitor screens, biochemical, luminescence, ATPLite. Luciferin 4-monooxygenase (Photinus pyralis), P08659. 10 min. inhibition, % at 10 µM. hit rate 1.5% among 200,000. AID 1006, 2008;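 active = inhibition above about 50% when tested at 10 µM, limit read from the data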
# Target sequence (P08659 whole entry, looked up): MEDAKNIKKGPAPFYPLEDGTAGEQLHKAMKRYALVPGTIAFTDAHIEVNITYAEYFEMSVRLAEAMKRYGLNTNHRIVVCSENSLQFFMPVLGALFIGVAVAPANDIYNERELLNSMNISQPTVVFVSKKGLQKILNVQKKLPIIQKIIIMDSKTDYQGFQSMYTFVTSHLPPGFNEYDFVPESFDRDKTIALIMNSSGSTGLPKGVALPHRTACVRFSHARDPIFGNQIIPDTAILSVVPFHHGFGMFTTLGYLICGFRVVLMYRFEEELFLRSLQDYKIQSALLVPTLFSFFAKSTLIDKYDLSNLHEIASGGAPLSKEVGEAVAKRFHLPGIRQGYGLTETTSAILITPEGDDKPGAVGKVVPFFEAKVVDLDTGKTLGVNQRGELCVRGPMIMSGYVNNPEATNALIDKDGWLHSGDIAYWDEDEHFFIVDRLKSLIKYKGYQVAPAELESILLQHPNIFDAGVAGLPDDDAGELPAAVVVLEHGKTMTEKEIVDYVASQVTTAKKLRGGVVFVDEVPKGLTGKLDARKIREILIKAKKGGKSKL
# APP 5'UTR act: activators of APP 5'UTR luciferase reporter, primary screen, SH-SY5Y cells; SH-SY5Y APP 5'UTR luciferase reporter, luminescence; zero percent = DMSO vehicle wells; activation, % at 2 µM; hit rate 1% among 190,000; AID 1276, 2008;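 active = activation above a set limit, based on mean plus 3 SD of controls, cut at about 140% in these data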
# FLuc stim CS: FLuc activators, initial screening, artefact control for FLuc-dependent activation tests, biochemical, ATPlite luminescence | Luciferin 4-monooxygenase (Photinus pyralis), P08659 | ATPlite luciferase biochemical, 10 min; 0 = ATP-free wells, 1 = DMSO control | activation factor at 10 µM | 200,000 tested, under 10 active | AID 1027, 2008;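 active = luciferase activation factor, scaled between plate controls, of at least 2 with compound at 10 µM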
#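 System: luciferase plus luciferin reagent, cell-free; medium: PBS as buffer for the ATP substrate; dosing: test compounds dosed from 2 mM stocks in 100% DMSO; timing: 10 min post-reagent at room temperature; measured by: luminescence measurement of luciferase light output; evaluation: luciferase activation, seen as luminescence increase over controls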
# STAT1 act: STAT1 signaling activators, primary screen, cell-based, HTS, luciferase reporter. activation (% of control), % at 5.5 µM. NIH 3T3 STAT1-luciferase reporter, IFN-gamma, luminescence; 100% = IFN-gamma alone, no compound. hit rate 2.6% among 200,000;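 active = activation above the screen-wide mean activation plus 3 SD, cut at about 130% in these data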;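 also: raw ratio to IFN-gamma control signal so 100% means no change and 0% no light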
# * = called active by the depositor; / = no result shown. In the library only some 4.1% were active in any assay of this set; here they are far more common.
SMILES,NF-kB expr up,FLuc inh counter,APP 5'UTR act,FLuc stim CS,STAT1 act
O=C(O)c1cccnc1SCC(=O)N1CCCCCC1,0.88,-3,-6,1,99
Cc1ccc(C2CCN(C(=O)Nc3ccccc3)C2)cc1 (stereo not drawn),2.5,34,66,0.7,125
Cc1ccc(-c2c(C)sc(=NC(=O)c3ccco3)n2C)cc1,3,86*,67,0.1,129*
O=C(O)C1CCCCC1C(=O)Nc1cccc2ccccc12 (stereo not drawn),1.2,-6,5,1.1,143*
COc1ccc(CNC(=O)c2c(C)nc3ccccn23)cc1,0.77,-5,7,1.1,91
CCc1nc(SCCO)c2oc3ccccc3c2n1,1.2,8,17,0.9,112
Cc1nc(SCC(O)CO)c([N+](=O)[O-])[nH]1 (stereo not drawn),3.5*,-8,-1,1.1,102
COCC(C)N=C1NN=C(c2cc(C)n(Cc3ccccc3Cl)c2C)CS1 (stereo not drawn),1.2,54*,101,0.5,72
CCN(CC)c1ccc(N=Cc2ccccc2[N+](=O)[O-])cc1,1,66*,0,0.3,97
NNC(=O)c1sc(-c2ccc(Cl)cc2)cc1N,1.1,1,7,1,134*
Cc1ccc(C(=O)Nc2ccc(CC(=O)O)cc2)o1,1.1,-2,-2,1,98
Cn1cccc1C(=O)OCc1csc(-c2ccccc2)n1,5.8*,61*,150*,0.4,134*
CN(C)c1ccc(-n2cc3c(=O)n(C)c(=O)n(C)c3c2)cc1,1.3,8,20,0.9,134*
Fc1cc(F)cc(NC(=S)N2CCC(c3ccccc3)C2)c1 (stereo not drawn),2.1,7,66,0.9,141*
C/C(=N/NC(=O)c1ccoc1C)c1ccc(NC(=O)C2CCCC2)cc1,1.2,-7,161*,1.1,136*
O=C(/C=C/c1ccccc1)Nc1ccc(Br)cn1,0.97,11,-63,0.9,142*
O=C(O)c1cn(Cc2ccccn2)c(=O)c2ccccc12,0.94,2,152*,1,109
COc1cccc(OCC(=O)O)c1,1.4,0,17,1,94
Cc1nc2ccccc2nc(C)c1=NO,1.2,0,52,1,138*
CCOC(=O)N1CCN(C(=S)Nc2ccc(C)cc2)CC1,1.1,-3,-1,1,108
CCOC(=O)Nc1sc2c(c1C#N)CCC(C)C2 (stereo not drawn),3.9*,2,92,1,132*
C/C(=N\NC(N)=O)c1ccc(-n2ccnc2)cc1,1.3,-7,-17,1.1,97
COc1ccccc1C(=O)Nc1ccc2c(c1)OCCO2,3.5*,50,137*,0.5,140*
CC(C)(C)c1nnc(NC(=O)c2cccs2)s1,3.4*,30,68,0.7,134*
Nc1ccc2nc(SCc3cccc(F)c3)sc2c1,6.1*,15,53,0.8,125
SMILES,NF-kB expr up,FLuc inh counter,APP 5'UTR act,FLuc stim CS,STAT1 act
O=C(Nc1ccc(F)cc1)C1=CC(=O)N2CCN=C2S1,1.2,10,20,0.9,112
CCN(CC)c1ccc(/C=C/C(=O)C2C(=O)C=C(C)OC2=O)cc1 (stereo not drawn),1.9,49,164*,0.5,138*
CCC(C)NCC(=O)Nc1ccc(S(N)(=O)=O)cc1 (stereo not drawn),1,0,12,1,110
FC(F)(F)Oc1ccc(Nc2nc3ccccc3o2)cc1,1.9,5,77,1,134*
Cc1[nH]c2ccccc2c1-c1csc(NC(=O)CN2CCOCC2)n1,1,-4,0,1,96
C=CCN(c1ccccc1Cl)S(=O)(=O)c1cccc(C(=O)OCC(=O)N(C)C2CCS(=O)(=O)C2)c1 (stereo not drawn),1.1,-6,0,1.1,98
NC(=O)c1ccc2nc(NC(=O)c3ccc(N)cc3)sc2c1,1.9,46,23,0.5,142*
O=C(Nc1cccc(NC(=O)c2cccnc2)c1)c1cccnc1,0.45,-3,-13,1,94
CCOC(=O)C1CCN(C(=O)c2cc3cc(Br)ccc3oc2=O)CC1,1.3,-7,10,1.1,105
COc1ccc(-n2ncc3c(N4CCCCC4)ncnc32)cc1,0.27,94*,39,0.1,33
O=C(/C=C/c1ccc(N2CCCCC2)c([N+](=O)[O-])c1)c1ccc(O)cc1,3.8*,21,121,0.8,143*
NC(=O)c1c(NC(=O)c2ccccc2)sc2c1CCc1ccccc1-2,4.1*,21,17,0.8,140*
O=C1CCCC(=O)N1c1ccc(Oc2ccc(Cl)cc2)cc1,1.5,3,5,1,98
O=C1C(=O)c2ccc(-c3ccccc3)cc2-c2ccccc21,0.87,-5,10,1,94
CCOC(=O)c1cc(NC(=O)Nc2ccccc2Cl)c(C)nc1C,1.1,-6,3,1.1,100
CCc1c(C)nc(Nc2nc(C)c3ccc(OC)cc3n2)[nH]c1=O,0.52,1,-3,1,119
C/C(=N\NC(=O)COc1ccccc1[N+](=O)[O-])c1cccs1,1.9,19,41,0.8,144*
COc1ccc(/C(N)=N/OC(=O)CSc2ccccc2)cc1OC,2.8,-6,42,1.1,145*
O=C(NCCc1cccs1)c1cccs1,2.3,16,94,0.8,134*
CC(=O)Nc1ccccc1C(=O)C(=O)Nc1cccc(C(=O)N2CC(C)CC(C)C2)c1 (stereo not drawn),1,-3,-5,1,101
Nc1ccc(Cl)c(-c2nc3ncccc3o2)c1,1.7,8,7,0.9,103
C/C(N)=C(/C#N)C(=O)CSc1nnc(-c2ccccc2Br)o1,5.5*,0,198*,1,138*
CC1CCc2c(sc3ncn(CC(=O)N4CCCCC4)c(=O)c23)C1 (stereo not drawn),1.2,-9,15,1.1,97
Cc1cc(=O)n2cccc(O)c2n1,1.1,-8,1,1.1,103
O=C(c1ccco1)N1c2ccccc2Sc2ccccc21,1.1,-5,-12,1.1,98
SMILES,NF-kB expr up,FLuc inh counter,APP 5'UTR act,FLuc stim CS,STAT1 act
O=C(O)C1CCN(c2ccc(Cl)nn2)CC1,1.3,-5,20,1,107
COc1ccc(/C=C(\C#N)C(=O)OCC(=O)NCc2ccc(Cl)cc2)cc1,1.1,-7,-10,1.1,102
Cc1nn(-c2nc3ccccc3s2)c(N)c1Sc1ccc(F)cc1,1.2,1,32,1,138*
O=C(CCSCCC(=O)Nc1c(F)c(F)c(F)c(F)c1F)Nc1c(F)c(F)c(F)c(F)c1F,1.2,-4,-12,1,100
O=C(Cc1csc(N2CCOCC2)n1)N/N=C/c1ccc(F)cc1,0.98,2,-1,1,90
COc1ccc2nc(NC(=O)C(NS(=O)(=O)c3cccc4nsnc34)C(C)C)sc2c1 (stereo not drawn),0.99,-4,-10,1,107
